Assay results reported in ChEMBL document CHEMBL4610127, “Novel Autotaxin Inhibitor for the Treatment of Idiopathic Pulmonary Fibrosis: A Clinical Candidate Discovered Using DNA-Encoded Chemistry” (J Med Chem, 2020).
pIC50: −log10 of the molar value. Converted amounts (≈) assume the structure as drawn. The source made the active and inactive calls. The rule behind the calls is not given here.

Columns and labels:
[1] = Half life in rat liver microsomes; assay type: ADME, Microsome
[2] = Thermodynamic solubility in pH 7.4 buffer; assay type: physicochemical; settings: read-out: Therm_solubility
Mus musculus [3] = assay: Anti-fibrotic activity in C57BL/6 mouse model of bleomycin-induced lung fibrosis assessed as reduction in hydroxyproline levels at 30 to 300 mg/kg, po BID dosed until day 21 starting one day prior to bleomycin treatment; assay type: functional; settings: C57BL/6, po, read-out: MED
Summary of the method: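 Mice given oral BID doses (30, 100 or 300 mg/kg) starting one day before bleomycin. Killed 21 days after bleomycin; lung fibrosis scored by hydroxyproline in one group. GLPG1690 at 30 and 100 mg/kg BID as control. Hydroxyproline plotted per mouse; medians and p-values against bleomycin + vehicle.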

Autotaxin (Mus musculus) = Autotaxin (Mus musculus) (UniProt Q9R1E6); assay: Potency index, ratio of IC50 for GLPG1690 to IC50 for test compound for inhibition of autotaxin in mouse plasma assessed as reduction in LPA (18:2) production incubated for 2 hrs LC-MS-/MS analysis; assay type: cell-free
[4] = Half life in human liver microsomes; assay type: ADME, Microsome
Cytochrome P450 2C19 = Cytochrome P450 2C19 (Homo sapiens, UniProt P33261); assay: Inhibition of CYP2C19 (unknown origin); assay type: ADME
Chain of Cytochrome P450 2C19 (P33261 whole entry): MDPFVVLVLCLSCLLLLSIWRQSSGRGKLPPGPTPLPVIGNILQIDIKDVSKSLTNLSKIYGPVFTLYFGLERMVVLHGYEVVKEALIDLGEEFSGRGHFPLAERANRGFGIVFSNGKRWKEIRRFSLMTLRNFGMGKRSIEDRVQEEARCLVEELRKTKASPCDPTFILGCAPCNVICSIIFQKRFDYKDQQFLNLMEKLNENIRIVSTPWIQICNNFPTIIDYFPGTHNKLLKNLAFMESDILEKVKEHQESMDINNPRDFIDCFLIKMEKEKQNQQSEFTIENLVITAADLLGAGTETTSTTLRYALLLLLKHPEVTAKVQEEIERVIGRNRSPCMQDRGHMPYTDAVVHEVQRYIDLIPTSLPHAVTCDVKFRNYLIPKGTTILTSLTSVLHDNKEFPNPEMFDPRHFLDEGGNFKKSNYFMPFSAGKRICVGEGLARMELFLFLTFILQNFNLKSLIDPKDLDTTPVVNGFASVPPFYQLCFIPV

[5] = Time above IC90 in mouse at 30 mg/kg, po; assay type: ADME, organism-based; settings: in vivo
[6] = Half life in dog at 1 mg/kg, po; assay type: ADME, organism-based, Canis lupus familiaris; settings: in vivo
[7] = Half life in rat at 1 mg/kg, iv; assay type: ADME, organism-based; settings: in vivo
Autotaxin [8] = molecular target: T1, Autotaxin (Homo sapiens, UniProt Q13822); assay: Inhibition of autotaxin in human plasma assessed as reduction in LPA (18:2) production incubated for 2 hrs LC-MS-/MS analysis; assay type: cell-free
[9] = Clearance in mouse at 1 mg/kg, iv; assay type: ADME, organism-based; settings: in vivo
[10] = Oral bioavailability in rat at 5 mg/kg; assay type: ADME, organism-based; settings: in vivo
[11] = Protein binding in human plasma; assay type: ADME, cell-free; settings: read-out: PPB (converted)
[12] = Half life in mouse at 10 mg/kg, po; assay type: ADME, organism-based; settings: in vivo
Autotaxin [13] = molecular target: T1, Autotaxin; assay: Potency index, ratio of IC50 for GLPG1690 to IC50 for test compound for inhibition of autotaxin in human plasma assessed as reduction in LPA (18:2) production incubated for 2 hrs LC-MS-/MS analysis; assay type: cell-free
Rattus norvegicus = assay: Inhibition of LPA (20:4) production in rat at 0.1 to 30 mg/kg, po measured after 4 hrs by LC-MS/MS analysis; assay type: functional, organism-based
Summary of the method: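 Rats dosed orally across a dose range. LPA 20:4 and compound levels measured by LC-MS/MS in blood at 4 h post-dose. LPA 20:4 chosen because it is more abundant in rats. Average percent inhibition of LPA plotted against plasma compound level to derive IC50.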

Mus musculus [14] = assay: Anti-fibrotic activity in C57BL/6 mouse model of bleomycin-induced lung fibrosis assessed as reduction in hydroxyproline levels at 100 to 300 mg/kg, po BID for 21 days dosed 7 days after bleomycin treatment; assay type: functional, organism-based
Summary of the method: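 Mice given oral BID doses (30, 100 or 300 mg/kg) starting seven days after bleomycin. Killed 21 days after bleomycin; lung fibrosis scored by hydroxyproline in one group. GLPG1690 at 30 and 100 mg/kg BID as control. Medians and p-values against bleomycin + vehicle.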

[15] = Half life in mouse at 1 mg/kg, iv; assay type: ADME, organism-based; settings: in vivo
Cytochrome P450 1A2 = molecular target: T2, Cytochrome P450 1A2 (Homo sapiens, UniProt P05177); assay: Inhibition of CYP1A2 (unknown origin); assay type: ADME
T2 sequence (P05177 whole entry): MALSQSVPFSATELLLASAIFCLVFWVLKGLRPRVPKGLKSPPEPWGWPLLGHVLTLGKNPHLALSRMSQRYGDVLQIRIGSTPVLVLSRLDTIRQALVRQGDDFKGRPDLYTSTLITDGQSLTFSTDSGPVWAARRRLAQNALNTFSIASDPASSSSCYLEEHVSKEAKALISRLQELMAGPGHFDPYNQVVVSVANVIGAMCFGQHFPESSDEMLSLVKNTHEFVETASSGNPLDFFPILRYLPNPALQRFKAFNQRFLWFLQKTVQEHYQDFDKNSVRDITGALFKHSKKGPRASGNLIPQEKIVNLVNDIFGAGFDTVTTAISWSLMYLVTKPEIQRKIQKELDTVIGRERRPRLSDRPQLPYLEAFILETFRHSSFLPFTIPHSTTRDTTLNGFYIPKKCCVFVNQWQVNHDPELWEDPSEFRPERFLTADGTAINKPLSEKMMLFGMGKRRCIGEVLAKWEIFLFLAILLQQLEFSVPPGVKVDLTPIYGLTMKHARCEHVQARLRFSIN

[16] = molecular target: Lysophosphatidic acid receptor 2 (Homo sapiens, UniProt Q9HBW0); assay: Inhibition of LPAR2 (unknown origin)
Chain of Lysophosphatidic acid receptor 2 (Q9HBW0 whole entry): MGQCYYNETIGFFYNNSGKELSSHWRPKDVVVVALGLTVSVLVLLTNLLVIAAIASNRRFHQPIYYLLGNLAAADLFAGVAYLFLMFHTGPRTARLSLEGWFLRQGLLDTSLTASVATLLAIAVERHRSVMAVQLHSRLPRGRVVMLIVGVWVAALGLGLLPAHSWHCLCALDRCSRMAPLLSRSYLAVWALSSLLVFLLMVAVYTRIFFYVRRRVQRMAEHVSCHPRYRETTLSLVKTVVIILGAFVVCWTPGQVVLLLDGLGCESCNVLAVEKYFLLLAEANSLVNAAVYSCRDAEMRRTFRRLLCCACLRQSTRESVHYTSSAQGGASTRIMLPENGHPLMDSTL

[17] = molecular target: T3, Lysophosphatidic acid receptor 3 (Homo sapiens, UniProt Q9UBY5); assay: Inhibition of LPAR3 (unknown origin)
T3 sequence (Q9UBY5 whole entry): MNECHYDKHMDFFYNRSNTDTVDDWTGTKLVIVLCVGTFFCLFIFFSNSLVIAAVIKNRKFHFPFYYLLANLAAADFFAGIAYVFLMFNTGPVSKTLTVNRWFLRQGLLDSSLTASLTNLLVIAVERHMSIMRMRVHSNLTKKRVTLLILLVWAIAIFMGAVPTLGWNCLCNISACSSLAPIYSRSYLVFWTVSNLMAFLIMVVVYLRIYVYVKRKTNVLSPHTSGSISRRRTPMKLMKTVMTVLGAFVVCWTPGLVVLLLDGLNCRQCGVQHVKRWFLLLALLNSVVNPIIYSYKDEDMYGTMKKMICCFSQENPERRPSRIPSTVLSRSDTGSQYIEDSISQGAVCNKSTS

[18] = AUClast in dog at 1 mg/kg, po; assay type: ADME, organism-based, Canis lupus familiaris; design: dose 1 mg/kg, time 0 - last, route oral; settings: in vivo
Cytochrome P450 2C9 = Cytochrome P450 2C9 (Homo sapiens, UniProt P11712); assay: Inhibition of CYP2C9 (unknown origin); assay type: ADME
Chain of Cytochrome P450 2C9 (P11712 whole entry): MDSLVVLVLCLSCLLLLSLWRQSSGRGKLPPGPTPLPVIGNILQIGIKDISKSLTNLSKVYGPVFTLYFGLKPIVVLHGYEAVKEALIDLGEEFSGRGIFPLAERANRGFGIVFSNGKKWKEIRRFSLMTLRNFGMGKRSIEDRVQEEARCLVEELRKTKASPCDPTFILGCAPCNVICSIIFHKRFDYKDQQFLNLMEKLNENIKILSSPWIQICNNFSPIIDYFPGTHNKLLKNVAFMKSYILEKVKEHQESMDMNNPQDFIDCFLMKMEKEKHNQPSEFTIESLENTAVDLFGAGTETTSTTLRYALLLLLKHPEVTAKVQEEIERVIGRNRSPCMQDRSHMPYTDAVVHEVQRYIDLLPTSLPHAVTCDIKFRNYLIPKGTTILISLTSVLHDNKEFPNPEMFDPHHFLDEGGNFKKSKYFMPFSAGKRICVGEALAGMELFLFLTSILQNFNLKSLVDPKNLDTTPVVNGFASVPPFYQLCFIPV

Cytochrome P450 3A4 = Cytochrome P450 3A4 (Homo sapiens, UniProt P08684); assay: Inhibition of CYP3A4 (unknown origin); assay type: ADME
Chain of Cytochrome P450 3A4 (P08684 whole entry): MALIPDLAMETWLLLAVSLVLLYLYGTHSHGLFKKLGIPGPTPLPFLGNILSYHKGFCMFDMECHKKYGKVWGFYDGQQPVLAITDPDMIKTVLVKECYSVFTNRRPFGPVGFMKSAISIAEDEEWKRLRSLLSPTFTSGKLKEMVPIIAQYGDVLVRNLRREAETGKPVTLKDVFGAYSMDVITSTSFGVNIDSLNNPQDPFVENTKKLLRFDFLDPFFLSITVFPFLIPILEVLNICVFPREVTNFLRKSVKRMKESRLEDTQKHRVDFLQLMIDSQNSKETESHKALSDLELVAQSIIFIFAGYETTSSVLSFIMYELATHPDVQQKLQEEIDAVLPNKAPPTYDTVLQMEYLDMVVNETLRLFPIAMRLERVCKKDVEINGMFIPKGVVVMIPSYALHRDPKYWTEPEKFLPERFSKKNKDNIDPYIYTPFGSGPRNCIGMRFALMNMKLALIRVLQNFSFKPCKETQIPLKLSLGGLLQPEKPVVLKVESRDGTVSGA

[19] = Volume of distribution at steady state in mouse at 1 mg/kg, iv; assay type: ADME, organism-based; settings: in vivo, read-out: Vdss
Autotaxin [20] = molecular target: Autotaxin (Mus musculus, UniProt Q9R1E6); assay: Inhibition of autotaxin in mouse plasma assessed as reduction in LPA (18:2) production incubated for 2 hrs LC-MS-/MS analysis; assay type: cell-free
Autotaxin [21] = molecular target: T1, Autotaxin; assay: Inhibition of C-terminal FLAG-tagged human autotaxin expressed in Freestyle 293 cells assessed as reduction in choline release from LPC 16:0 pre-incubated for 10 mins before LPC addition and measured after 1 hr by choline oxidase/HRP coupled assay; assay type: cell-based
[22] = Volume of distribution at steady state in dog at 1 mg/kg, iv; assay type: ADME, organism-based, Canis lupus familiaris; settings: in vivo, read-out: Vdss

CC(C)[C@@H](NC(=O)c1cc(C(F)(F)F)ccc1F)C(=O)N1CCC2(CC1)C(=O)N(C)C(=O)N2c1ccc2[nH]ncc2c1
half-life [1]: 4.62 h | solubility thermodynamic [2]: 452 µM (≈ 266 µg/mL) | minimal effective dose (Mus musculus [3]): 30 mg/kg | Ratio IC50 (Autotaxin (Mus musculus)): 60 | half-life [4]: 8.88 h | pIC50 (Cytochrome P450 2C19): 4.34 | Time [5]: 12 h | half-life [6]: 4.2 h | half-life [7]: 1.5 h | pIC50 (Autotaxin [8]): 7.85 | clearance [9]: 54 mL/min/kg | bioavailability [10]: 24% | fraction unbound [11]: 0.113 | half-life [12]: 2.5 h | Ratio IC50 (Autotaxin [13]): 20 | pIC50 (Rattus norvegicus): 8.19 | inhibition (Rattus norvegicus): Dose-dependent effect | Activity (Mus musculus [14]): Active | half-life [15]: 0.57 h | pIC50 (Cytochrome P450 1A2): < 4.30 | pIC50 [16]: < 5.00 | pIC50 [17]: < 5.00 | AUC(0-t) [18]: 3080 ng·h/mL | pIC50 (Cytochrome P450 2C9): 4.98 | pIC50 (Cytochrome P450 3A4): < 4.30 | Vd [19]: 1.38 L/kg | pIC50 (Autotaxin [20]): 8.15 | pIC50 (Autotaxin [21]): 7.26 | Vd [22]: 0.655 L/kg
